# Assay results: ChEMBL document CHEMBL3817731, “Synthesis and investigation of novel benzimidazole derivatives as antifungal agents” (Bioorg Med Chem, 2016)
# Activity calls are given as the source filed them. The calls are words filed in the database; no cut-off is given here.
# Columns and labels:
# Candida albicans [1] = assay: Antifungal activity against Candida albicans ATCC MYA-90819 after 48 hrs by CLSI M27-A3 method; type: functional; details: ATCC MYA-90819, 48 h
# Candida parapsilosis = assay: Antifungal activity against Candida parapsilosis ATCC 22019 after 48 hrs by CLSI M27-A3 method; type: functional; details: Lodderomyces parapsilosis, ATCC 22019, 48 h
# Candida albicans [2] = assay: Antifungal activity against Candida albicans ATCC 64124 after 48 hrs by CLSI M27-A3 method; type: functional; details: ATCC 64124, 48 h
# Nakaseomyces glabratus = assay: Antifungal activity against Candida glabrata ATCC 2001 after 48 hrs by CLSI M27-A3 method; type: functional; details: CBS 138, 48 h
# Candida albicans [3] = assay: Antifungal activity against Candida albicans ATCC MYA-2876 after 48 hrs by CLSI M27-A3 method; type: functional; details: ATCC MYA-2876, 48 h
# Candida albicans [4] = assay: Antifungal activity against Candida albicans ATCC MYA-2310 after 48 hrs by CLSI M27-A3 method; type: functional; details: ATCC MYA-2310, 48 h
# Candida albicans [5] = assay: Antifungal activity against Candida albicans ATCC 10231 after 48 hrs by CLSI M27-A3 method; type: functional; details: ATCC 10231, 48 h
# Pichia kudriavzevii = assay: Antifungal activity against Candida krusei ATCC 6258 after 48 hrs by CLSI M27-A3 method; type: functional; details: ATCC 6258, 48 h
# Aspergillus flavus = assay: Antifungal activity against Aspergillus flavus ATCC MYA-3631 after 48 hrs by CLSI M38-A2 method; type: functional; details: ATCC MYA-3631, 48 h
# Aspergillus terreus = assay: Antifungal activity against Aspergillus terreus ATCC MYA3633 after 48 hrs by CLSI M38-A2 method; type: functional; details: ATCC MYA3633, 48 h
# Candida albicans [6] = assay: Antifungal activity against Candida albicans ATCC MYA-1237 after 48 hrs by CLSI M27-A3 method; type: functional; details: ATCC MYA-1237, 48 h
# Aspergillus nidulans = assay: Antifungal activity against Aspergillus nidulans ATCC 38163 after 48 hrs by CLSI M38-A2 method; type: functional; details: ATCC 38163, 48 h
# Candida albicans [7] = assay: Antifungal activity against Candida albicans ATCC MYA-1003 after 48 hrs by CLSI M27-A3 method; type: functional; details: ATCC MYA-1003, 48 h
# A549 = assay: Cytotoxicity against human A549 cells assessed as reduction in cell survival after 24 hrs by resazurin assay; type: cell-based; details: A549, 24 h
# In short: (§1)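 Human A549 cells treated 24 h; BEAS 2B cells treated 6 h or 24 h. DMSO-treated cells served as negative control and Triton X-treated cells as positive control. Read-out was cell survival.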
# [8] = Cytotoxicity against human BEAS2B cells assessed as reduction in cell survival after 24 hrs by resazurin assay; type: cell-based; details: BEAS-2B; in short: as §1
# [9] = Cytotoxicity against human BEAS2B cells assessed as reduction in cell survival after 6 hrs by resazurin assay; type: cell-based; details: beas-2b; in short: as §1
# Candida albicans [10] = assay: Fungistatic activity against Candida albicans ATCC 64124 assessed as reduction in fungal population at MIC after 24 hrs by time kill assay
# Candida albicans [11] = assay: Induction of ROS production in Candida albicans ATCC 10231 at 1 to 2 times MIC after 1 hr by DCFH-DA probe based fluorescence microscopy; type: functional, organism-based
# Candida albicans [12] = assay: Fungistatic activity against Candida albicans ATCC 64124 assessed as reduction in fungal population at MIC upto 24 hrs by time kill assay; type: functional, organism-based
# Candida albicans [13] = assay: Fungicidal activity against Candida albicans ATCC 64124 assessed as reduction in fungal population at 2 times MIC after 24 to 48 hrs by time kill assay; type: functional
SMILES,MIC (Candida albicans [1]) [µg/mL],MIC (Candida parapsilosis) [µg/mL],MIC (Candida albicans [2]) [µg/mL],MIC (Nakaseomyces glabratus) [µg/mL],MIC (Candida albicans [3]) [µg/mL],MIC (Candida albicans [4]) [µg/mL],MIC (Candida albicans [5]) [µg/mL],MIC (Pichia kudriavzevii) [µg/mL],MIC (Aspergillus flavus) [µg/mL],MIC (Aspergillus terreus) [µg/mL],MIC (Candida albicans [6]) [µg/mL],MIC (Aspergillus nidulans) [µg/mL],MIC (Candida albicans [7]) [µg/mL],IC50 (A549) [µg/mL],IC50 [8] [µg/mL],Activity [9],Activity (Candida albicans [10]) [log10CFU],Activity (Candida albicans [11]),Activity (Candida albicans [12]),Activity (Candida albicans [13]) [log10CFU]
OC(Cn1cncn1)(Cn1cncn1)c1ccc(F)cc1F [FLUCONAZOLE],> 125,1.95,> 125,> 31.2,15.6,> 125,,,,,,,,,,,,,,
C#CCOc1ccc(-c2nc3ccc(N4CCN(C)CC4)cc3[nH]2)cc1,> 31.2,> 31.2,> 31.2,> 31.2,> 31.2,> 31.2,> 31.2,> 31.2,> 31.2,> 31.2,> 31.2,> 31.2,> 31.2,,,,,,,
CCCCCN1CCN(c2ccc3nc(-c4ccc5nc(-c6ccc(OCC)cc6)[nH]c5c4)[nH]c3c2)CC1,> 31.2,> 31.2,> 31.2,> 31.2,> 31.2,> 31.2,> 31.2,> 31.2,> 31.2,> 31.2,> 31.2,> 31.2,> 31.2,,,,,,,
C#CCOc1ccc(-c2nc3ccc(-c4nc5ccc(-c6nc7ccc(N8CCN(C)CC8)cc7[nH]6)cc5[nH]4)cc3[nH]2)cc1,> 31.2,> 31.2,> 31.2,31.2,> 31.2,> 31.2,> 31.2,> 31.2,> 31.2,31.2,> 31.2,31.2,> 31.2,,,,,,,
C#CCOc1ccc(-c2nc3ccc(-c4nc5ccc(N6CCN(CCC)CC6)cc5[nH]4)cc3[nH]2)cc1,> 31.2,> 31.2,> 31.2,> 31.2,> 31.2,> 31.2,> 31.2,15.6,> 31.2,> 31.2,> 31.2,> 31.2,> 31.2,,,,,,,
CCN1CCN(c2ccc3nc(-c4ccc5nc(-c6ccc(OC)cc6)[nH]c5c4)[nH]c3c2)CC1,> 31.2,7.8,> 31.2,7.8,> 31.2,> 31.2,> 31.2,31.2,> 31.2,> 31.2,> 31.2,> 31.2,> 31.2,,,,,,,
CCCN1CCN(c2ccc3nc(-c4ccc5nc(-c6ccc(OCC)cc6)[nH]c5c4)[nH]c3c2)CC1,> 31.2,> 31.2,> 31.2,> 31.2,> 31.2,> 31.2,> 31.2,15.6,> 31.2,> 31.2,> 31.2,> 31.2,> 31.2,,,,,,,
C#CCOc1ccc(-c2nc3ccc(-c4nc5ccc(N6CCN(C)CC6)cc5[nH]4)cc3[nH]2)cc1,,1.95,31.2,7.8,7.8,7.8,7.8,7.8,> 31.2,,> 31.2,,,15.6,0.98,Non-toxic,,,,
CCCCCCCCCCCCOc1ccc(-c2nc3ccc(-c4nc5ccc(N6CCN(C)CC6)cc5[nH]4)cc3[nH]2)cc1,> 31.2,> 31.2,> 31.2,> 31.2,> 31.2,> 31.2,> 31.2,> 31.2,> 31.2,> 31.2,> 31.2,> 31.2,> 31.2,,,,,,,
CN1CCN(c2ccc3[nH]c(-c4ccc5[nH]c(-c6ccc(O)cc6)nc5c4)nc3c2)CC1 [HOECHST 33258],7.8,0.975,,0.975,7.8,3.9,,,31.2,,3.9,1.95,7.8,≥ 31.2,≥ 31.2,Non-toxic,1,Active,Active,5
